Laboratory results published in ChEMBL document CHEMBL1130120, “N-arylpiperazinyl-N'-propylamino derivatives of heteroaryl amides as functional uroselective alpha 1-adrenoceptor antagonists” (J Med Chem, 1997).

Columns and labels:
[1] = target: T1, 5-hydroxytryptamine receptor 1A (Mus musculus) (UniProt Q64264); assay: The compound's binding affinity against 5-hydroxytryptamine 1A receptor
T1 sequence (whole entry): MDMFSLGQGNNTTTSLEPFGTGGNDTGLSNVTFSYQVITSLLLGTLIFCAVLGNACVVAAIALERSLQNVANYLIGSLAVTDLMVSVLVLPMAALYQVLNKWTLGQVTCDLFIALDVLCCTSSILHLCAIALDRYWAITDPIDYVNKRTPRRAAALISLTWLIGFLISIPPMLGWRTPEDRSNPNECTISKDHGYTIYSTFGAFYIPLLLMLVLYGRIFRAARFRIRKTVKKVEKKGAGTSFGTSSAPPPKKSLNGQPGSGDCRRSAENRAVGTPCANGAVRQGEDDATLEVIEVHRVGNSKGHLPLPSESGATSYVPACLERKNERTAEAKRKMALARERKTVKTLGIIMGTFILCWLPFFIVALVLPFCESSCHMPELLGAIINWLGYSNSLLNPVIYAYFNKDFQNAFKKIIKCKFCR

[2] = target: T2, Alpha-1D adrenergic receptor (Rattus norvegicus, UniProt P23944); assay: Antagonistic activity against rat aorta for affinity estimates representative of the Alpha-1D adrenergic receptor; format: functional, tissue-based; conditions: read-out: pA2 (converted)
T2 sequence (P23944 whole entry): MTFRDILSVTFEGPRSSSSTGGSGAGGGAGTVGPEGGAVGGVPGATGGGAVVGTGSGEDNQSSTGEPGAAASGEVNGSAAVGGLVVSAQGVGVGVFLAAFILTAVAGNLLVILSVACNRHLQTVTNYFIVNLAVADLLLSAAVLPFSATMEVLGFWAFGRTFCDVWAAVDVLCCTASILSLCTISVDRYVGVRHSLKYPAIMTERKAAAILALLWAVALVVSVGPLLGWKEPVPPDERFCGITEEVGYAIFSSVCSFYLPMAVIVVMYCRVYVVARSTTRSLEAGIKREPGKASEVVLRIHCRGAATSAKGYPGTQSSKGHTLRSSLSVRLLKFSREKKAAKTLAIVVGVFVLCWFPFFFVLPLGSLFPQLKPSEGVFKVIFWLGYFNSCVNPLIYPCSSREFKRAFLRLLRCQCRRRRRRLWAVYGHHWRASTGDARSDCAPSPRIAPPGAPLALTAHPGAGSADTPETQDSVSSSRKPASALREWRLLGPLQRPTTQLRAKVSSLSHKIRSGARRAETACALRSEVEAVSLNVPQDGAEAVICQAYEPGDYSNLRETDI
How it was run: (§1)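 Isolated smooth-muscle tissue with cumulative norepinephrine concentration–effect curves (rat aorta, human lower urinary tract). Affinity obtained by full Schild regression for some antagonists. […] Competitive, reversible interaction at a single subtype assumed.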

[3] = target: T3, Alpha-1A adrenergic receptor (Oryctolagus cuniculus, UniProt O02824); assay: Antagonistic activity against alpha 1A/1L receptor was assessed in a rabbit bladder neck functional assay; conditions: read-out: pA2 (converted)
T3 sequence (O02824 whole entry): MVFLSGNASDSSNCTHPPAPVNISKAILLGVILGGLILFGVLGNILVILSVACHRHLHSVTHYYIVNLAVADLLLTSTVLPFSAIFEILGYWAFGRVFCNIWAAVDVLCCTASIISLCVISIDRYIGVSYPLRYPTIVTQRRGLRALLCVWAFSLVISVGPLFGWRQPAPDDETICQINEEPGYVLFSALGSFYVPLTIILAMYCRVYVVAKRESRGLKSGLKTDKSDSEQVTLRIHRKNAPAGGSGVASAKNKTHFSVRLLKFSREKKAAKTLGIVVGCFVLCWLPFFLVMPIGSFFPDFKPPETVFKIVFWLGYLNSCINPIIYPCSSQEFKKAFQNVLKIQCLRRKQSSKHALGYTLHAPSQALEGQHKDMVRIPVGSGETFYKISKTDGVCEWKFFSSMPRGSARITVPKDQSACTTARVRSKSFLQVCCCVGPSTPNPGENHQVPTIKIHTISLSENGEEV

D(2) dopamine receptor = D(2) dopamine receptor (Homo sapiens, UniProt P14416); assay: The compound's binding affinity against Dopamine receptor D2
D(2) dopamine receptor, sequence (P14416 whole entry): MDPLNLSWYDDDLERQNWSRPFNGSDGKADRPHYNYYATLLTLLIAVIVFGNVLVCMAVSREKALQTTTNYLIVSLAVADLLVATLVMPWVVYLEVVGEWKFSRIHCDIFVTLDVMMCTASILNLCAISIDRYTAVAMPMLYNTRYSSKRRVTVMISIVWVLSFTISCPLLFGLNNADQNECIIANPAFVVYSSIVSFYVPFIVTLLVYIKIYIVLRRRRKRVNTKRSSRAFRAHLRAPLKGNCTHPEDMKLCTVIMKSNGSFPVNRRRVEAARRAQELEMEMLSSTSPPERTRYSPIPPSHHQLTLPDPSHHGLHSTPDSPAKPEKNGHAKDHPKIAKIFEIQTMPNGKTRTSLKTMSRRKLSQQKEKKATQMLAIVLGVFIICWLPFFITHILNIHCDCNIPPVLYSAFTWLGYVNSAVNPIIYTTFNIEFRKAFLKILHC

[4] = target: Adrenergic receptor alpha-1 (Homo sapiens) (UniProt P35348+P25100+P35368); assay: The compound was screened in vitro for functional activity against Alpha-1 adrenergic receptor subtypes of human prostate tissue; how it was run: as §1
[5] = target: T4, Alpha-1A adrenergic receptor (Bos taurus, UniProt P18130); assay: In vitro for the displacement of [3H]prazosin binding to bovine Alpha-1A adrenergic receptor
T4 sequence (P18130 whole entry): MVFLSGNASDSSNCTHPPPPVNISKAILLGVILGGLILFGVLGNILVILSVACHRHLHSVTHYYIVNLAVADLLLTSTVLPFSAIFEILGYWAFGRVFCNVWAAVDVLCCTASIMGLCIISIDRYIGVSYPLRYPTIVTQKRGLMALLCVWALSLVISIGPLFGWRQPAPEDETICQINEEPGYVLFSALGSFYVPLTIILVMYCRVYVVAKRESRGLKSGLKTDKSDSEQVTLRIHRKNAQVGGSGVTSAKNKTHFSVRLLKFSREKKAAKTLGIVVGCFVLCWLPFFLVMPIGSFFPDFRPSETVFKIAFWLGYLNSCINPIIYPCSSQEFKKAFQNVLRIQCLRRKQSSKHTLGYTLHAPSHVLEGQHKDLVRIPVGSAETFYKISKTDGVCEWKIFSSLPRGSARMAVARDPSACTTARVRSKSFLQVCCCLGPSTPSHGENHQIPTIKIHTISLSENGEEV

[6] = target: T4, Alpha-1A adrenergic receptor; assay: The compound was screened in vitro for the displacement of [3H]prazosin binding to bovine Alpha-1A adrenergic receptor
[7] = target: T5, Adrenergic receptor alpha-1 (Homo sapiens, UniProt P35348+P25100+P35368); assay: Activity against Alpha-1 adrenergic receptor subtypes of human prostate tissue; format: functional
T5 sequence (P35348 whole entry): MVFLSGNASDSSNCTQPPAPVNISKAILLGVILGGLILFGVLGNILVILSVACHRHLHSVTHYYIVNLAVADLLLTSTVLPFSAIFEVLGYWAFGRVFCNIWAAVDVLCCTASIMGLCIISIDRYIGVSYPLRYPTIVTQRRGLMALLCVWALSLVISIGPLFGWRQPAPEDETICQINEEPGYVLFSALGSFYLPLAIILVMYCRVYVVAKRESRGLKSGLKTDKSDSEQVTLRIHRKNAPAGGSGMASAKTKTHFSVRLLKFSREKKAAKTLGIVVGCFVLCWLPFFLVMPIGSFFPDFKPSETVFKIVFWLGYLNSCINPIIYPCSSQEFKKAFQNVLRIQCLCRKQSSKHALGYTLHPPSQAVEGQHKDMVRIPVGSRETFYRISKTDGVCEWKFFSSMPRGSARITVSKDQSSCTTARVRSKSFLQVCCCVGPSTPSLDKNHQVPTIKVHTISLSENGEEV
T5 sequence (P25100 whole entry): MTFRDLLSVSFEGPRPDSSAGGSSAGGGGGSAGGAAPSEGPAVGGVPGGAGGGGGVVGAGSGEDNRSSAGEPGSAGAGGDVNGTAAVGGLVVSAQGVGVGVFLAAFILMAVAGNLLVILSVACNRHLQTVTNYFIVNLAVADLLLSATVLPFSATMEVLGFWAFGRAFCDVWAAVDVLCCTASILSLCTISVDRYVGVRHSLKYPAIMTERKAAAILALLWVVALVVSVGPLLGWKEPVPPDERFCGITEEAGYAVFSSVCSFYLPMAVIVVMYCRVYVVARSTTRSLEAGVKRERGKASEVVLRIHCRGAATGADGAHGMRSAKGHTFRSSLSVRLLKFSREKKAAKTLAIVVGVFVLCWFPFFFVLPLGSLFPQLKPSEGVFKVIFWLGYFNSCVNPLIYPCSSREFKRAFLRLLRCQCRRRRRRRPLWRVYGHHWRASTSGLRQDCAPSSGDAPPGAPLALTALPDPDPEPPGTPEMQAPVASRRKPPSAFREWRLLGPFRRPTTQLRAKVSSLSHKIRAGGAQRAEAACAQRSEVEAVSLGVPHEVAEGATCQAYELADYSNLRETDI
T5 sequence (P35368 whole entry): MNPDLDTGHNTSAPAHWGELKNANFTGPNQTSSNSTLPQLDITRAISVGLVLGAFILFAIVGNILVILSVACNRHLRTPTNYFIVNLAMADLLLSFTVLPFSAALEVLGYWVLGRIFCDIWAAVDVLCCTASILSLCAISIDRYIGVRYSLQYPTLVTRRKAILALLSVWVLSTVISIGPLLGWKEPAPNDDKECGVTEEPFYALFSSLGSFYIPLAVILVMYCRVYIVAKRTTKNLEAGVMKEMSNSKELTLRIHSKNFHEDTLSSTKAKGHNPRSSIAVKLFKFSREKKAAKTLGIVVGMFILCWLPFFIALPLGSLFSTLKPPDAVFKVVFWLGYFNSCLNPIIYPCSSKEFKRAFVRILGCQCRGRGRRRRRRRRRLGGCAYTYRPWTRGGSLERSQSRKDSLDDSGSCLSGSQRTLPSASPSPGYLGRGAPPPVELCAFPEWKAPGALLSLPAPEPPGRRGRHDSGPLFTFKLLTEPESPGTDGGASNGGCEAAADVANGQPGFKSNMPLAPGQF
How it was run: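 Isolated smooth-muscle tissue with cumulative norepinephrine concentration–effect curves (rat aorta, human lower urinary tract). Affinity obtained by full Schild regression for some antagonists. Competitive, reversible interaction at a single subtype assumed.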

[8] = target: T6, Alpha-2B adrenergic receptor (Rattus norvegicus, UniProt P19328); assay: The compound's binding affinity against Alpha-2B adrenergic receptor from rat kidney homogenate in the presence of phentolamine
T6 sequence (P19328 whole entry): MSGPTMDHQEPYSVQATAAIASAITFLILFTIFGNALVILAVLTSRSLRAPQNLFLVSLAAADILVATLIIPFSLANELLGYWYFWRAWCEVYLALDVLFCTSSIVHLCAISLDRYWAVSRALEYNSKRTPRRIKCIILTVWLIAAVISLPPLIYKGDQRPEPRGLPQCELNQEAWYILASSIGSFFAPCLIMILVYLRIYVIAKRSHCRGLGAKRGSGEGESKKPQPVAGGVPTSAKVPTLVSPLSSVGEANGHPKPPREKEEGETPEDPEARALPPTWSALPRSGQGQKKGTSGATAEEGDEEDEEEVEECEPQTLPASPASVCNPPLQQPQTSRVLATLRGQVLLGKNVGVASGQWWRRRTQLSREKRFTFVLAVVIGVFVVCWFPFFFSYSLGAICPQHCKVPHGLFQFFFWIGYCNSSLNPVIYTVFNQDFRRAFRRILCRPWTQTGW

## Cc1nn(C)c2ncc(C(=O)N(C)C)c(NCCCN3CCN(c4ccccc4OCC(F)(F)F)CC3)c12
[1]
  pKi: 7.5
[2]
  Kb: 126 nM
[3]
  Kb: 0.501 nM
D(2) dopamine receptor
  pKi: 8.1
[4]
  pA2: 9

## Cc1ccccc1N1CCN(CCCNc2ncccc2C(=O)N(C)C)CC1
[2]
  Kb: 10 nM
[3]
  Kb: 2 nM
[5]
  Ki: 0.794 nM

## COc1ccccc1N1CCN(CCCNc2ncccc2C(=O)N(C)C)CC1
[1]
  pKi: 7.6
[2]
  Kb: 20 nM
[3]
  Kb: 1.58 nM
D(2) dopamine receptor
  pKi: 7.4
[6]
  Ki: 0.794 nM
[4]
  pA2: 8.5

## CN(C)C(=O)c1cccnc1N1CCC(NCCOc2ccccc2OCC(F)(F)F)CC1
[2]
  Kb: 63.1 nM
[3]
  Kb: 1.58 nM
[5]
  Ki: 1.58 nM

## COc1ccccc1N1CCN(CCCNc2ncccc2C(=O)NC(C)(C)C)CC1
[7]
  pA2: 8.7
[2]
  Kb: 10 nM
[3]
  Kb: 1.26 nM
[5]
  Ki: 1.58 nM

## COc1ccccc1N1CCN(CCCNc2ccncc2C(=O)N(C)C)CC1
[2]
  Kb: 50.1 nM
[3]
  Kb: 12.6 nM
[5]
  Ki: 0.794 nM

## CN(C)C(=O)c1cccnc1NCCCN1CCN(c2ccccc2-c2ccccc2)CC1
[2]
  Kb: 63.1 nM
[8]
  Ki: 79.4 nM
[3]
  Kb: 1.26 nM
D(2) dopamine receptor
  Ki: 126 nM

## COc1ccccc1N1CCN(CCCNc2nc(C)cc(C)c2C(N)=O)CC1
[2]
  Kb: 39.8 nM
[3]
  Kb: 10 nM
[5]
  Ki: 1.58 nM

## COc1ccccc1N1CCN(CCCNc2ccccc2C(=O)N(C)C)CC1
[2]
  Kb: 15.8 nM
[3]
  Kb: 1 nM
[5]
  Ki: 0.398 nM

## COc1cc(F)ccc1N1CCN(CCCNc2ncccc2C(=O)N(C)C)CC1
[1]
  pKi: 6.7
[2]
  Kb: 63.1 nM
[3]
  Kb: 1.58 nM
D(2) dopamine receptor
  pKi: 6.7
[4]
  pA2: 8.5

## CN(C)C(=O)c1cccnc1NCCCN1CCN(c2ccccc2)CC1
[2]
  Kb: 15.8 nM
[3]
  Kb: 6.31 nM
[5]
  Ki: 2 nM

## CN(C)C(=O)c1cccnc1NCCCN1CCN(c2ccccc2OCC2CC2)CC1
[2]
  Kb: 10 nM
[3]
  Kb: 0.158 nM
[5]
  Ki: 0.0794 nM

## COc1cc(F)ccc1N1CCN(CCCNc2c(C(=O)N(C)C)cnc3c2c(C)nn3C)CC1
[1]
  pKi: 6.5
[2]
  Kb: 316 nM
[3]
  Kb: 1.26 nM
D(2) dopamine receptor
  pKi: 6.4
[4]
  pA2: 9.3

## COc1ccccc1N1CCN(CCCNc2c(C)c(=O)n(C)c(=O)n2C)CC1
[3]
  Kb: 3.98 nM
[5]
  Ki: 0.501 nM

## COc1cc2nc(N3CCN(C(=O)C4CCCO4)CC3)nc(N)c2cc1OC (racemic) [TERAZOSIN]
[3]
  Kb: 20 nM
[5]
  Ki: 2.51 nM
